Experimental data as given in ChEMBL document CHEMBL5338787, “Discovery of Novel Bruton's Tyrosine Kinase PROTACs with Enhanced Selectivity and Cellular Efficacy” (J Med Chem, 2023).
Activity calls are given as the source filed them.

Assays:
[1] = tested on: TMD8; assay: Induction of apoptosis in human TMD8 cells assessed as downregulation in Bcl-2 level measured at 0.15 to 3000 nM after 48 hrs by Western blot analysis; format: functional, cell-based; conditions: dose 0.15-3000 nM
How it was run: (§1)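 TMD8 or Mino cells (2 × 10^6 per well) exposed 48 h to 3000–0.15 nM (3-fold dilution) or 1% DMSO. Lysates BCA-normalised, 8–30 μg per lane on 4–20% Tris-glycine gels, transferred to nitrocellulose, probed with antibodies, HRP chemiluminescence detection and densitometry. Representative of two independent experiments.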

[2] = target: T1, Protein cereblon/Tyrosine-protein kinase BTK (Homo sapiens, UniProt Q06187+Q96SW2); assay: PROTAC activity at BTK/CRBN protein protein interaction in human Ramos cell assessed as degradation of BTK incubated at 111 nM for 17 hrs in presence of -iberdomide at 20 uM measured by Western blot analysis
[3] = target: T1, Protein cereblon/Tyrosine-protein kinase BTK; assay: PROTAC activity at BTK/CRBN protein protein interaction in human JeKo-1 cell assessed as Hook effect incubated at >333 nM for 17 hrs measured by Western blot analysis; format: cell-based
How it was run: (§2)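 Ramos or JeKo-1 cells (2 × 10^6 per well) were exposed for 17 h to 3000–0.15 nM PROTAC in 3-fold steps. Cells were lysed and analysed by western blot, with BTK normalised to β-actin. DC50 and Dmax come from the dose-response; DC50 is the mean ± SD of two independent experiments.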

[4] = tested on: MINO; assay: Induction of apoptosis in human MINO cells assessed as increase in cleaved PARP level measured after 48 hrs by Western blot analysis; format: functional, cell-based; conditions: dose 0.15-3000 nM; how it was run: as §1
[5] = target: T1, Protein cereblon/Tyrosine-protein kinase BTK; assay: PROTAC activity at BTK/CRBN protein protein interaction in human Ramos cell assessed as degradation of BTK incubated at 111 nM for 17 hrs in presence of GDC-0853 at 1 uM measured by Western blot analysis; format: cell-based
[6] = tested on: MINO; assay: Induction of apoptosis in human MINO cells assessed as downregulation in Mcl-1 level measured at 0.15 to 3000 nM after 48 hrs by Western blot analysis; format: functional, cell-based; conditions: dose 0.15-3000 nM; how it was run: as §1
[7] = target: T1, Protein cereblon/Tyrosine-protein kinase BTK; assay: PROTAC activity at BTK/CRBN protein protein interaction in human Ramos cell assessed as Hook effect incubated at >333 nM for 17 hrs measured by Western blot analysis; format: cell-based; how it was run: as §2
[8] = tested on: MINO; assay: Induction of apoptosis in human MINO cells assessed as increase in cleaved caspase 3 level measured after 48 hrs by Western blot analysis; format: functional, cell-based; conditions: dose 0.15-3000 nM; how it was run: as §1
[9] = tested on: TMD8; assay: Induction of apoptosis in human TMD8 cells assessed as increase in cleaved caspase 3 level measured after 48 hrs by Western blot analysis; format: functional, cell-based; conditions: dose 0.15-3000 nM; how it was run: as §1

Measured: Activity

T1 sequence (Q06187 2-659 limits assumed): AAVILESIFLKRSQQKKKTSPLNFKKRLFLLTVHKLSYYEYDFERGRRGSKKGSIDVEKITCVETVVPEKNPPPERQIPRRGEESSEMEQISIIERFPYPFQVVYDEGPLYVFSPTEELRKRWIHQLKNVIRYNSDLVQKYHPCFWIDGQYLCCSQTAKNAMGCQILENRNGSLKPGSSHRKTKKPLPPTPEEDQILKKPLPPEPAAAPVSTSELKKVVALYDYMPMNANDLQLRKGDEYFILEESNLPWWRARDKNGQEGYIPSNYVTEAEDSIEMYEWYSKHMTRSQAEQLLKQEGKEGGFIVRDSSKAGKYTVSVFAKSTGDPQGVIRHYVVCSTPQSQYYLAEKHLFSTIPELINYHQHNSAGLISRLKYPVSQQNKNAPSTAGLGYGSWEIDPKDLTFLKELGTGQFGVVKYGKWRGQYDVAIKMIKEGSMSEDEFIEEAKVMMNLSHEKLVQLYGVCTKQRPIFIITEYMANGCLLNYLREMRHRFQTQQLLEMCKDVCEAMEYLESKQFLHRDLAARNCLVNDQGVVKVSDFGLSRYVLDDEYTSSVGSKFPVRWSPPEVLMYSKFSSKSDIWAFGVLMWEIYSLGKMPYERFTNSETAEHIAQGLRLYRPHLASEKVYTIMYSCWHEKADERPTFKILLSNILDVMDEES
T1 sequence (Q96SW2 whole entry partner): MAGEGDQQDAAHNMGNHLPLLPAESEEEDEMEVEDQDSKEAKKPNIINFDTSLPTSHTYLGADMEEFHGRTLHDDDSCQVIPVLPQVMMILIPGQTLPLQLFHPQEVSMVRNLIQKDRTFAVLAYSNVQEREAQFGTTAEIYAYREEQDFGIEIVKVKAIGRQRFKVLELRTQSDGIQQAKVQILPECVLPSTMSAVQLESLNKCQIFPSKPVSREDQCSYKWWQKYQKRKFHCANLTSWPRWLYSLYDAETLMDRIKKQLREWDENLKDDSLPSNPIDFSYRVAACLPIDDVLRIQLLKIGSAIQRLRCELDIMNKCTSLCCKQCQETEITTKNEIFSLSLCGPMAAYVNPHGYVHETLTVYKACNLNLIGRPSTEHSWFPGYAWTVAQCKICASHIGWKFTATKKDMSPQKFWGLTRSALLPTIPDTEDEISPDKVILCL

C[C@H]1CN(C(=O)CNc2cccc3c2C(=O)N(C2CCC(=O)NC2=O)C3=O)CCN1c1ccc(Nc2cc(-c3ccnc(N4CCn5c(cc6c5CC(C)(C)C6)C4=O)c3CO)cn(C)c2=O)nc1 (some centres undefined)
inactive: [2] | [5]
active: all other assays above
